PABP polyA inh: blocks human PABP binding to poly(A) RNA; fluorescence polarization; AID 2014; P11940; inhibition, % at 35 µM; 290,000 tested, 1% active;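 further: calls also rest on retests at 20 µM and on dose response follow-up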
MLLE-PAM2 inh: blocks PAM2 peptide binding to the PABP1 MLLE domain | P11940 | GST-MLLE / FITC-PAM2 fluorescence polarization | inhibition, % at 20 µM | 360,000 tested, 0.36% active; in the data active means inhibition above about 35%, passing the limit was not always enough
SKN-1 block: blocks SKN-1 activity in C. elegans; C. elegans VP596 Pgst-4::GFP/RFP ratio, acrylamide-induced, 24 h; inhibition, % at 21.8 µM; 360,000 tested, 0.49% active;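 active means interference check ratio from 0.5 to 1.5 plus GFP to RFP signal ratio inhibition reaching or exceeding a fixed threshold, cut at about 30% in these data, passing the limit was not always enough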
eIF4H FP inh: inhibitors of RNA binding by human eIF4H | eIF4H fluorescence polarization binding assay | Q15056 | inhibition, % at 35 µM | 290,000 tested, 0.94% active;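 further: calls also rest on retests at 20 µM and on dose response follow-up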
MT1-MMP act inh: blocks activation of human MT1-MMP. P50281. HT1080 RFP-PRO-GFP cells, GFP/RFP ratio fluorescence, overnight; percent of plate control window, DMSO zero. 360,000 tested, 0.061% active. GFP/RFP ratio change, % at 20 µM;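 active means GFP/RFP ratio change of at least 30% with cell ATP level not reduced by more than half and red fluorescence within 50% of control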
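Assay system – RFP-PRO-GFP reporter HT1080 cells · Compound dosing – single dose of 20 µM compound, 1% DMSO final · Incubation – overnight compound exposure at 37 °C · Measure – GFP/RFP fluorescence ratio · Benchmarks – DMSO wells and RFP-L50D-GFP cells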
Each line names hits and unclear results; the compound was inactive in the other large screens. A selection: hits, their analogues and other compounds. The true share with any hit is near 1.7%. Unless noted, how the calls were made is not given here.

CCN(CC)C(=O)CC(c1cc(OC)c(OC)c(OC)c1)c1c(OC)cc(OC)c2c(-c3ccccc3)cc(=O)oc12 (stereo not given)	PABP polyA inh 46, eIF4H FP inh 103
CSc1ccc(S(=O)(=O)N2CCC(C(=O)N3CCc4ccccc4C3)CC2)cc1	none
COC(=O)c1ccc(COc2ccc(/C=N/N3CCN(C)CC3)cc2)cc1	none
OC(CN1CCN(C(c2ccccc2)c2ccccc2)CC1)c1ccc(Br)cc1 (stereo not given)	none
Cc1ccc(SCC(=O)N(C)CC(=O)Nc2cccc(F)c2)c(C)c1	none (no result: PABP polyA inh, eIF4H FP inh)
O=C(O)c1ccccc1Nc1ccccc1C(=O)O	none
O=C(Oc1ccc(-n2cnnn2)cc1)c1ccccc1	eIF4H FP inh 71
O=c1[nH]c(CN2CCc3ccccc3C2)nc2ccccc12	MLLE-PAM2 inh 41
c1cncc(-c2nnc(-c3cccnc3)nn2)c1	MLLE-PAM2 inh 40.5
COc1cc(C2C(C#N)=C(N)OC3=C2C(=O)CC(C)(C)C3)c([N+](=O)[O-])cc1OC (stereo not given)	PABP polyA inh inconclusive, eIF4H FP inh inconclusive
O=[N+]([O-])c1ccc2c(c1)-c1ccccc1C2O (stereo not given)	none (no result: PABP polyA inh, eIF4H FP inh)
Cc1cc(-c2csc(NC(=O)c3ccc(=O)[nH]c3)n2)c(C)n1Cc1ccco1	PABP polyA inh inconclusive, eIF4H FP inh inconclusive
N/C(=N\OC(=O)COc1ccc2ccccc2c1)c1cccnc1	SKN-1 block 42
CC1CN(C(=O)c2cccc(S(=O)(=O)Nc3ccc(Cl)cc3)c2)CC(C)O1 (stereo not given)	PABP polyA inh 66, eIF4H FP inh active
Cc1ccc(/C=c2\sc3nc(-c4ccco4)nn3c2=O)o1	PABP polyA inh 67.2, eIF4H FP inh 90.5
O=S(=O)(NC1CC1)c1ccc(S(=O)(=O)N2CCC3(CC2)OCCO3)cc1	none
CCCC(C(=O)NCCC(C)C)N(Cc1ccccc1)C(=O)c1snc(C(N)=O)c1N (stereo not given)	none
O=[N+]([O-])c1cccc(-c2csc(Nc3ccccc3)n2)c1	SKN-1 block 35.4
CCN(c1ccccc1)S(=O)(=O)c1ccc2c(c1)OCCO2	none (no result: PABP polyA inh, eIF4H FP inh)
CN(C)C(CNC(=O)c1ccc2nccnc2c1)c1ccco1 (stereo not given)	none (no result: PABP polyA inh, eIF4H FP inh)
CC1(C(=O)NS(=O)(=O)c2ccc(C#N)cc2)CCN1C(=O)c1ccccc1CCc1ccccc1 (stereo not given)	none (no result: PABP polyA inh, eIF4H FP inh)
C[n+]1ccccc1/C=C1\Sc2ccccc2N1CCO	none (no result: PABP polyA inh, eIF4H FP inh)
Cc1ccc(NC(=O)c2c3c(nc4ccccc24)CCC3)cc1S(=O)(=O)N(C)C	eIF4H FP inh 72
CCc1nnc(NC(=O)CSc2nc(C)cc(C)c2C#N)s1	none
O=C(Nc1ccc(F)cc1)c1csc(Cc2ccccc2)n1	eIF4H FP inh 5.5
COc1ccc(OCC(=O)Nc2nnc(S(=O)(=O)N3CCCCCC3)s2)cc1	none
Cc1ccc(Nc2nc(-c3ccccc3)cs2)nc1	none
O=C(CC1SC(=O)N(c2ccccc2)C1=O)Nc1ccccc1 (stereo not given)	MLLE-PAM2 inh 49
Cc1ccc(OCCCCNC2CCCCC2)c(C)c1	none
CCN1/C(=C/c2ccc3cccc(C)c3[n+]2CC)Sc2ccccc21	SKN-1 block 49
Cc1ccc(S(=O)(=O)N(C)CC(=O)Nc2nnc(CC(C)C)s2)cc1	none
O=C(O)c1cccc(-n2cccc2/C=C2\NC(=O)N(Cc3ccc(F)cc3)C2=O)c1	PABP polyA inh 54.8
c1coc(-c2nn3c(-c4ccco4)nnc3s2)c1	PABP polyA inh 91, eIF4H FP inh 95
Cn1cnc(S(=O)(=O)N2CCN(C(c3ccccc3)c3ccccc3)CC2)c1	none (no result: MT1-MMP act inh)
N/C(=N\OC(=O)c1cc(Cl)ccc1Cl)c1ccncc1	none
OCCNCCSc1nc(C2CCCCC2)n(-c2ccccc2Cl)n1	eIF4H FP inh 4.8
Cn1c(=O)[nH]c2cc(Cl)cnc21	PABP polyA inh inconclusive, MLLE-PAM2 inh 47, eIF4H FP inh inconclusive
O=C(Nc1nccs1)c1ccc(-c2ccc(Cl)cc2)o1	SKN-1 block 41
Cc1ccc(NC(=O)c2cc(S(=O)(=O)N3CCCCC3)ccc2N2CCOCC2)c(C)c1	none (no result: PABP polyA inh, eIF4H FP inh)
NC1=Nc2cccc3cccc1c23	PABP polyA inh 0.8
CC(C)CC(NC(=O)c1ccccc1)C(=O)N/N=C/c1ccco1 (stereo not given)	PABP polyA inh active, eIF4H FP inh 58
O=C(C[n+]1cccc2ccccc21)c1ccc(Cl)cc1	PABP polyA inh 23
O=[N+]([O-])c1cc(/C=N\Nc2nccs2)ccc1O	PABP polyA inh 92, eIF4H FP inh 93 (no result: MLLE-PAM2 inh, SKN-1 block, MT1-MMP act inh)
Cc1ccc(/C=N/NC(=O)Cn2cnc3ccccc32)cc1	PABP polyA inh 0.3, eIF4H FP inh 89
O=C(O)Cc1ccc(NC(=O)c2ccc3c(c2)C(=O)N(Cc2ccco2)C3=O)cc1	PABP polyA inh 59, eIF4H FP inh 100
O=C(CSc1ccc2nnc(-c3ccccc3)n2n1)N1CCCCC1	MLLE-PAM2 inh 40 (no result: PABP polyA inh, eIF4H FP inh)
COCCN1CCC(CNCc2c(C(=O)N3CCCCC3)nc3c(C)cccn23)C1 (stereo not given)	PABP polyA inh 28, eIF4H FP inh 62
COc1ccc2c(c1)C(=O)c1ccccc1CO2	none
Cc1ccc(S(=O)(=O)N(C)C)cc1NC(=S)NNC(=O)C1CC1	none
COc1ccc(OCCCC(=O)N(C)CC(=O)Nc2ccccc2Cl)cc1	none
CCCN1C(=O)SC(CC(=O)Nc2ccc(C)cc2)C1=O (stereo not given)	MLLE-PAM2 inh 45
Fc1ccc(-c2nnn(Cc3nc4ccccc4s3)n2)cc1	SKN-1 block 37
NS(=O)(=O)c1ccc(-c2ccc(/C=N/Nc3ccc(C(=O)O)cc3)o2)cc1	eIF4H FP inh 56
CN(C)CCCNC(=O)c1ccc(=O)[nH]n1	PABP polyA inh 84, eIF4H FP inh 91
COc1ccc(NC(=O)CSc2ccc([N+](=O)[O-])cc2)cc1S(=O)(=O)N1CCOCC1	MLLE-PAM2 inh 41 (no result: PABP polyA inh, eIF4H FP inh)
Oc1[nH]c2ccccc2c1N=Nc1ccccn1	none (no result: PABP polyA inh, eIF4H FP inh)
Cc1ccc(NC(=O)CCn2c(=O)c3cccn3c3ccccc32)cc1C	none
CCCCCn1c(SCC(=O)c2ccccc2)nc2cc(C(=O)NCC3CCCO3)ccc2c1=O (stereo not given)	none (no result: PABP polyA inh, eIF4H FP inh)
CN1CCN(/N=C/c2ccc(OCc3ccccc3)cc2)CC1	SKN-1 block 50
Nc1ccc2[nH]ncc2c1	PABP polyA inh 8.4, eIF4H FP inh 57
CCc1ccccc1NS(=O)(=O)c1ccc2c(c1)NC(=O)CC(=O)N2	PABP polyA inh 112.7, eIF4H FP inh active
CC1Cc2cc(S(=O)(=O)N3CCC(C(=O)Nc4ccccn4)CC3)ccc2N1C(=O)C1CCC1 (stereo not given)	none
CCOc1ccc(-n2cc(-c3ccccc3)c3c(=O)[nH]cnc32)cc1	none
Cc1ccc(N(CC(N)=O)C2SC(=O)N(Cc3ccccc3)C2=O)cc1 (stereo not given)	MLLE-PAM2 inh 42
O=C(O)c1ccccc1SC1CC(=O)N(c2ccc3c(c2)OCO3)C1=O (stereo not given)	MLLE-PAM2 inh 38
O=C(O)c1ccccc1CSc1ccccn1	none
O=C(O)c1ccc(-n2cccc2/C=C2/NC(=O)N(c3ccccc3)C2=O)cc1	PABP polyA inh 83.9, eIF4H FP inh 96.6

Compound activity: PubChem, Sanford-Burnham Center for Chemical Genomics
